According to ChEMBL document CHEMBL1149274, “Stereochemical analysis of (hydroxyethyl)urea peptidomimetic inhibitors of gamma-secretase” (J Med Chem, 2004):

Tests used:
Gamma-secretase [1] = assay: Inhibition of gamma secretase in CHO cells expressing human APP by ELISA; type: cell-based
Outline: (§1)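 CHO 7w cells stably expressing the 751-residue APP splice variant, grown to confluence in DMEM with 200 μg/mL G418. Compounds were added from DMSO stocks to a final 1% DMSO; vehicle-only wells served as controls. After 4 or 24 h, the medium was spun at 3000g for 5 min. Aβ40 and Aβ42 were measured by sandwich ELISA (capture 2G3/21F12, biotinylated 3D6 reporter, TMB read at 455 nm). Mean ± SD of three experiments.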

Gamma-secretase [2] = assay: Inhibition of gamma secretase isolated from HeLa cells by ELISA; type: cell-free, Homo sapiens
Outline: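 HeLa membranes were washed in 0.1 M Na2CO3, pH 11.3, then solubilized in 1% CHAPSO. The preparation (0.2 mg protein/mL) was incubated with compound or DMSO and the C100Flag substrate at 37 °C for 0 or 4 h. Reactions were stopped with 0.5% SDS and boiling for 5 min. Aβ x-40 and x-42 products were measured by sandwich ELISA (capture 2G3/21F12, biotinylated 266 reporter).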

Gamma-secretase [3] = assay: Inhibition of gamma secretase in CHO cells expressing human APP after 4 hrs by ELISA; type: cell-based; outline: as §1
Gamma-secretase [4] = assay: Inhibition of gamma secretase in CHO cells expressing human APP after 24 hrs by ELISA; type: cell-based; outline: as §1

Row | Compound | IC50 (Gamma-secretase [1]) [µM] | IC50 (Gamma-secretase [2]) [µM] | IC50 (Gamma-secretase [3]) [µM] | IC50 (Gamma-secretase [4]) [µM]
1 | COC(=O)[C@H](NC(=O)[C@@H](C)NC(=O)N(Cc1ccccc1)C[C@@H](O)[C@@H](Cc1ccccc1)NC(=O)OC(C)(C)C)C(C)C | 10 | 3 |  | 
2 | COC(=O)[C@@H](CC(C)C)NC(=O)[C@@H](CC(C)C)NC(=O)N(Cc1ccccc1)C[C@@H](O)[C@@H](Cc1ccccc1)NC(=O)OC(C)(C)C | 3 | 0.2 | 3 | 9
3 | COC(=O)[C@@H](CC(C)C)NC(=O)[C@@H](CC(C)C)NC(=O)N(Cc1ccccc1)C[C@H](O)[C@@H](Cc1ccccc1)NC(=O)OC(C)(C)C | 8 | 2 |  | 
4 | COC(=O)[C@H](NC(=O)[C@@H](CC(C)C)NC(=O)N(Cc1ccccc1)C[C@H](O)[C@@H](Cc1ccccc1)NC(=O)OC(C)(C)C)C(C)C | 10 | 3 |  | 
5 | COC(=O)[C@H](CC(C)C)NC(=O)[C@H](CC(C)C)NC(=O)N(Cc1ccccc1)C[C@@H](O)[C@H](Cc1ccccc1)NC(=O)OC(C)(C)C | 0.6 | 0.03 | 0.6 | 9.4
6 | COC(=O)[C@@H](CC(C)C)NC(=O)N(Cc1ccccc1)C[C@@H](O)[C@@H](Cc1ccccc1)NC(=O)OC(C)(C)C | 15 | 6 |  | 
7 | COC(=O)[C@H](NC(=O)[C@H](NC(=O)N(Cc1ccccc1)C[C@@H](O)[C@@H](Cc1ccccc1)NC(=O)OC(C)(C)C)C(C)C)C(C)C | 12 | 2 |  | 
8 | COC(=O)[C@@H](NC(=O)[C@H](CC(C)C)NC(=O)N(Cc1ccccc1)C[C@@H](O)[C@@H](Cc1ccccc1)NC(=O)OC(C)(C)C)C(C)C | 0.4 | 0.01 |  | 
9 | CC(C)C[C@H](NC(=O)[C@@H](CC(C)C)NC(=O)N(Cc1ccccc1)C[C@@H](O)[C@@H](Cc1ccccc1)NC(=O)OC(C)(C)C)C(=O)OC(C)(C)C |  |  | 0.6 | 7
10 | COC(=O)[C@H](NC(=O)[C@H](CC(C)C)NC(=O)N(Cc1ccccc1)C[C@@H](O)[C@@H](Cc1ccccc1)NC(=O)OC(C)(C)C)C(C)C | 0.8 | 0.08 |  | 
11 | COC(=O)[C@H](NC(=O)[C@H](CC(C)C)NC(=O)N(Cc1ccccc1)C[C@@H](O)[C@H](Cc1ccccc1)NC(=O)OC(C)(C)C)C(C)C | 1 | 0.6 |  | 
12 | COC(=O)[C@@H](NC(=O)[C@@H](CC(C)C)NC(=O)N(Cc1ccccc1)C[C@@H](O)[C@H](Cc1ccccc1)NC(=O)OC(C)(C)C)C(C)C | 0.8 | 0.06 |  | 
13 | COC(=O)[C@@H](C)NC(=O)[C@@H](CC(C)C)NC(=O)N(Cc1ccccc1)C[C@@H](O)[C@@H](Cc1ccccc1)NC(=O)OC(C)(C)C | 7 | 2 |  | 
14 | COC(=O)[C@H](NC(=O)[C@@H](Cc1ccccc1)NC(=O)N(Cc1ccccc1)C[C@@H](O)[C@@H](Cc1ccccc1)NC(=O)OC(C)(C)C)C(C)C | 24 | 9 |  | 
15 | COC(=O)[C@H](NC(=O)[C@@H](CC(C)C)NC(=O)N(Cc1ccccc1)C[C@@H](O)[C@@H](Cc1ccccc1)NC(=O)OC(C)(C)C)C(C)C | 2 | 0.1 | 2 | 17
16 | COC(=O)[C@H](NC(=O)[C@@H](CC(C)C)NC(=O)N(Cc1ccccc1)C[C@@H](O)[C@@H](Cc1ccccc1)NC(=O)[C@@H](C)NC(=O)OC(C)(C)C)C(C)C | 30 | 12 |  | 
17 | COC(=O)[C@@H](NC(=O)[C@H](CC(C)C)NC(=O)N(Cc1ccccc1)C[C@@H](O)[C@H](Cc1ccccc1)NC(=O)OC(C)(C)C)C(C)C | 0.4 | 0.01 | 0.4 | 18
18 | COC(=O)[C@H](NC(=O)[C@@H](CC(C)C)NC(=O)N(Cc1ccccc1)C[C@@H](O)[C@@H](Cc1ccccc1)NC(=O)[C@@H](CC(C)C)NC(=O)OC(C)(C)C)C(C)C | 2 | 0.9 |  | 
19 | COC(=O)[C@H](NC(=O)[C@@H](CC(C)C)NC(=O)N(Cc1ccccc1)C[C@@H](O)[C@@H](Cc1ccccc1)NC(=O)[C@H](NC(=O)OC(C)(C)C)C(C)C)C(C)C | 7 | 3 |  | 
20 | COC(=O)[C@@H](Cc1ccccc1)NC(=O)[C@@H](CC(C)C)NC(=O)N(Cc1ccccc1)C[C@@H](O)[C@@H](Cc1ccccc1)NC(=O)OC(C)(C)C | 3 | 0.8 |  | 
21 | COC(=O)[C@H](NC(=O)[C@@H](CC(C)C)NC(=O)N(CC(C)C)C[C@@H](O)[C@@H](Cc1ccccc1)NC(=O)OC(C)(C)C)C(C)C | 5 | 2 |  | 
22 | COC(=O)[C@H](NC(=O)[C@@H](CC(C)C)NC(=O)N(Cc1ccccc1)C[C@@H](O)[C@@H](Cc1ccccc1)NC(=O)[C@@H](Cc1ccccc1)NC(=O)OC(C)(C)C)C(C)C | 8 | 2 |  | 
23 | COC(=O)[C@H](NC(=O)[C@@H](CC(C)C)NC(=O)N(C)C[C@@H](O)[C@@H](Cc1ccccc1)NC(=O)OC(C)(C)C)C(C)C | 12 | 7 |  | 
24 | COC(=O)[C@@H](NC(=O)[C@@H](CC(C)C)NC(=O)N(Cc1ccccc1)C[C@@H](O)[C@@H](Cc1ccccc1)NC(=O)OC(C)(C)C)C(C)C | 8 | 0.8 |  | 
25 | CC(C)C[C@H](NC(=O)N(Cc1ccccc1)C[C@@H](O)[C@H](Cc1ccccc1)NC(=O)OC(C)(C)C)C(=O)N[C@H](C(=O)OC(C)(C)C)C(C)C |  |  | 0.3 | 6
26 | COC(=O)[C@H](NC(=O)[C@@H](CC(C)C)NC(=O)N(Cc1ccccc1)C[C@@H](O)[C@H](Cc1ccccc1)NC(=O)OC(C)(C)C)C(C)C | 0.6 | 0.03 |  | 
27 | CC(C)C[C@@H](NC(=O)N(Cc1ccccc1)C[C@@H](O)[C@@H](Cc1ccccc1)NC(=O)OC(C)(C)C)C(=O)N[C@@H](C(=O)OC(C)(C)C)C(C)C |  |  | 3 | 6.2
28 | CC(C)C[C@H](NC(=O)N(Cc1ccccc1)C[C@@H](O)[C@H](Cc1ccccc1)NC(=O)OC(C)(C)C)C(=O)N[C@H](CC(C)C)C(=O)OC(C)(C)C |  |  | 0.4 | 5
29 | COC(=O)[C@H](NC(=O)[C@@H](CC(C)C)NC(=O)N(C[C@@H](O)[C@@H](Cc1ccccc1)NC(=O)OC(C)(C)C)C(C)C)C(C)C | 8 | 4 |  | 
